ChEMBL document CHEMBL4229344 (Eur J Med Chem, 2018)
Active and inactive are the calls of the source. No cut-off for these calls is given here.

Key:
[1] = biological target: Activin receptor type-1 (Homo sapiens) (UniProt Q04771); assay: Binding affinity to wild-type human ACVR1 (C188 to C509 residues) expressed in bacterial expression system assessed as residual binding level at 1 uM by Kinomescan method relative to control
How it was run: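 Single-concentration (1 μM) competition-binding screen run by KINOMEscan against a panel of 468 purified kinases and mutants. The read-out is the relative binding activity of the test compound to each kinase.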

[2] = biological target: Cyclin-dependent kinase 5 (Homo sapiens) (UniProt Q00535); assay: Binding affinity to wild-type human full length CDK5 (M1 to P292 residues) expressed in bacterial expression system assessed as residual binding level at 1 uM by Kinomescan method relative to control
Sequence of Cyclin-dependent kinase 5 (Homo sapiens) (Q00535 whole entry, looked up, the tested form may be a part): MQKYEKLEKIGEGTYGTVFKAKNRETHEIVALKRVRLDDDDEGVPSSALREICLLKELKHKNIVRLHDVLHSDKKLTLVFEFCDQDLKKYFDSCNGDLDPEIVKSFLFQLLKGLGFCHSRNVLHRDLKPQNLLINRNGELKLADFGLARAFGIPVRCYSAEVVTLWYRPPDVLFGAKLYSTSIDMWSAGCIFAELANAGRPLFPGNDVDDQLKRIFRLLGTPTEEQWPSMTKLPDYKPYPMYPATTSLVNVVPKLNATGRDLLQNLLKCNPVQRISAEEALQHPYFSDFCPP
How it was run: (§1)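 KINOMEscan competition binding against 468 purified kinases/mutants, test compound at 1 µM; residual binding relative to control.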

[3] = biological target: Ephrin type-A receptor 5 (Homo sapiens) (UniProt P54756); assay: Binding affinity to wild-type human partial length EPHA5 (T627 to V930 residues) expressed in bacterial expression system assessed as residual binding level at 1 uM by Kinomescan method relative to control
Sequence of Ephrin type-A receptor 5 (Homo sapiens) (P54756 whole entry, the tested form may be a part): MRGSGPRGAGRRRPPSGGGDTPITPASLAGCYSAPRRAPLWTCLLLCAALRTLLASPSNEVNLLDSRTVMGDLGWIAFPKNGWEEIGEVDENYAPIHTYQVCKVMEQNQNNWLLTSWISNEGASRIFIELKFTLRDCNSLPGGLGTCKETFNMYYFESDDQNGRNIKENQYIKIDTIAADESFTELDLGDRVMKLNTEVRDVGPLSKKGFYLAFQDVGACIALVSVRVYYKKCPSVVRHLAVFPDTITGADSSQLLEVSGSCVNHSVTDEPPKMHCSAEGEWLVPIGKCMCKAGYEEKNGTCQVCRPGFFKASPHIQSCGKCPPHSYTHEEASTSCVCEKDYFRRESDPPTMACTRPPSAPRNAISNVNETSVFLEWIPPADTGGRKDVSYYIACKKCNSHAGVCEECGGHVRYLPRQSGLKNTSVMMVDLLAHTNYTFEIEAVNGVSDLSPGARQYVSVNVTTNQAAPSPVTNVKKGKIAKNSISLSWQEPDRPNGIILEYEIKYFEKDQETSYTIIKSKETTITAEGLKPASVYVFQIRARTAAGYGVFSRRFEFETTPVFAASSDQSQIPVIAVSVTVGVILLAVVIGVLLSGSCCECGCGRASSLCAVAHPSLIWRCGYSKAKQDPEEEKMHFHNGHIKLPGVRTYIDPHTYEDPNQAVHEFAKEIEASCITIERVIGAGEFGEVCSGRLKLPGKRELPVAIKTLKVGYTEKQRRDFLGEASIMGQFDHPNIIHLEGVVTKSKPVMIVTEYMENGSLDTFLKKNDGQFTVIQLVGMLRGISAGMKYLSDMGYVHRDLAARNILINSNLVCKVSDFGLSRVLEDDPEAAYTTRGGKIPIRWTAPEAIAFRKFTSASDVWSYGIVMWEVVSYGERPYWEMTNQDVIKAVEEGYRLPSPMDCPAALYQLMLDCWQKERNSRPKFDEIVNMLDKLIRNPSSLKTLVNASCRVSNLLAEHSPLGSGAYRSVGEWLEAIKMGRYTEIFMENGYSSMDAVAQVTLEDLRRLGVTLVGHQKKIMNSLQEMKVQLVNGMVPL

[4] = system: eIF-2-alpha kinase GCN2 (Homo sapiens), Q9P2K8 [S808G]; assay: Binding affinity to wild-type human partial length GCN2 kinase domain 2 (R585 to T1018 residues) S808G mutant expressed in bacterial expression system assessed as residual binding level at 1 uM by Kinomescan method relative to control
[5] = biological target: Cyclin-dependent kinase 15 (Homo sapiens) (UniProt Q96Q40); assay: Binding affinity to wild-type human full length PFTAIRE2 (M1 to W384 residues) expressed in bacterial expression system assessed as residual binding level at 1 uM by Kinomescan method relative to control; how it was run: as §1
Sequence of Cyclin-dependent kinase 15 (Homo sapiens) (Q96Q40 whole entry, the tested form may be a part): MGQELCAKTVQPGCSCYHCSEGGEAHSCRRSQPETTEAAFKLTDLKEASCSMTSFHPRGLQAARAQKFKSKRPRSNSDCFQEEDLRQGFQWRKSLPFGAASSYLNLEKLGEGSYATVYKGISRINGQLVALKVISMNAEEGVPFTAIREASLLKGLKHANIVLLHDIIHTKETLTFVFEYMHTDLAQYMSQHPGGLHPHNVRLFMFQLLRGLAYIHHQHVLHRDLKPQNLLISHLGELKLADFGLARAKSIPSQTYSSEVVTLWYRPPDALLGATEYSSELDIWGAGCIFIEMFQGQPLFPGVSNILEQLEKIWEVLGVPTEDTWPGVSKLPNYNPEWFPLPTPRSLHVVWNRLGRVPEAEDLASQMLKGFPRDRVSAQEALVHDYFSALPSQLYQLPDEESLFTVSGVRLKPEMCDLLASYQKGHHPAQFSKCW

[6] = biological target: Cyclin-dependent kinase 14 (Homo sapiens) (UniProt O94921); assay: Binding affinity to wild-type human full length PFTK1 (M1 to H451 residues) expressed in bacterial expression system assessed as residual binding level at 1 uM by Kinomescan method relative to control
Sequence of Cyclin-dependent kinase 14 (Homo sapiens) (O94921 whole entry, the tested form may be a part): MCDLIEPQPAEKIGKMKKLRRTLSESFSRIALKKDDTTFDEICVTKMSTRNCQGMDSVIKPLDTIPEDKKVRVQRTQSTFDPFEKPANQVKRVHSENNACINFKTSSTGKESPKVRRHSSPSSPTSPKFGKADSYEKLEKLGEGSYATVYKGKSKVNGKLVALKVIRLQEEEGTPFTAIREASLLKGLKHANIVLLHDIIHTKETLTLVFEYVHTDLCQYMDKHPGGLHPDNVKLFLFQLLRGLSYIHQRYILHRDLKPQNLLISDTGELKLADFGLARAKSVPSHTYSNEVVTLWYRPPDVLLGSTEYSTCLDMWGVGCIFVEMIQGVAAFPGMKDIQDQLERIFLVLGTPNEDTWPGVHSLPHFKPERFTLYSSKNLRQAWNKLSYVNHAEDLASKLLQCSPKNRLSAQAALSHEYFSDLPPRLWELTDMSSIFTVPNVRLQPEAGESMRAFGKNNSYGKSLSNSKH
How it was run: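 Single-concentration KINOMEscan (DiscoverX) binding screen at 1 μM against a panel of 468 purified kinases and mutants. The read-out is binding relative to control.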

[7] = biological target: cAMP-dependent protein kinase catalytic subunit alpha (Homo sapiens) (UniProt P17612); assay: Binding affinity to wild-type human partial length PKAC-alpha (G10 to F351 residues) expressed in bacterial expression system assessed as residual binding level at 1 uM by Kinomescan method relative to control
[8] = biological target: Serine/threonine-protein kinase WNK2 (Homo sapiens) (UniProt Q9Y3S1); assay: Binding affinity to wild-type human partial length WNK2 (V47 to D482 residues) expressed in mammalian expression system assessed as residual binding level at 1 uM by Kinomescan method relative to control
[9] = biological target: Serine/threonine-protein kinase WNK3 (Homo sapiens) (UniProt Q9BYP7); assay: Binding affinity to wild-type human partial length WNK3 (M1 to D434 residues) expressed in mammalian expression system assessed as residual binding level at 1 uM by Kinomescan method relative to control
[10] = biological target: Platelet-derived growth factor receptor alpha (Homo sapiens, UniProt P16234); assay: Inhibition of PDGFRalpha autophosphorylation at Y754 residue in human EOL-1 cells up to 300 nM after 2 hrs by Western blot method; type: cell-based
Sequence of Platelet-derived growth factor receptor alpha (P16234 whole entry, the tested form may be a part): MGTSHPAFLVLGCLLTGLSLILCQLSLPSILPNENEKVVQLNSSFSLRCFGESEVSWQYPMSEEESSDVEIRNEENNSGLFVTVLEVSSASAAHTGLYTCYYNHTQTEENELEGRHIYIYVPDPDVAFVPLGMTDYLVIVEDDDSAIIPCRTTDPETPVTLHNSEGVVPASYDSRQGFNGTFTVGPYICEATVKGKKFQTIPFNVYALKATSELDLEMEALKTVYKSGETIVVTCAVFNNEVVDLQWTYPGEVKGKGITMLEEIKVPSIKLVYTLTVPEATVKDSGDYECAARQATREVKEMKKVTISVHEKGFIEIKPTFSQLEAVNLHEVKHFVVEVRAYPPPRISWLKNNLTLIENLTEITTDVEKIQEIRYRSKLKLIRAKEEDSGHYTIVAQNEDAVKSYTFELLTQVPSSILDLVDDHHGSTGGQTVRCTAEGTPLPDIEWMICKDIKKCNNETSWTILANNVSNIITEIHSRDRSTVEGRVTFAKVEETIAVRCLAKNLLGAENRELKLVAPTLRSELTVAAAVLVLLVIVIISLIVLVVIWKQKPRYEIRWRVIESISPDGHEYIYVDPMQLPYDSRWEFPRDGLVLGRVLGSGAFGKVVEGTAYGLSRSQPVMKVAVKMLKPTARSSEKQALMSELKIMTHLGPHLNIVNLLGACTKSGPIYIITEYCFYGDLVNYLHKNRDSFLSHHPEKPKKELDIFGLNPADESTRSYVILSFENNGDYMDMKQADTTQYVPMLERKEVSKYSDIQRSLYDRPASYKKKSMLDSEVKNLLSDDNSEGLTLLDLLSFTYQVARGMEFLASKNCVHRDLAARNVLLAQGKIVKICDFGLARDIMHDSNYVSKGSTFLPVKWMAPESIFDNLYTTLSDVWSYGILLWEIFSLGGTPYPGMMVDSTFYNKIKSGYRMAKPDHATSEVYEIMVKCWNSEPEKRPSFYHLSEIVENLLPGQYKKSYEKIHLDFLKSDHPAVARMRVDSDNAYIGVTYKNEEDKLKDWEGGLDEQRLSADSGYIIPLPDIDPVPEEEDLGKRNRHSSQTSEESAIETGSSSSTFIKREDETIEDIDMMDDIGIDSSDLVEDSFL

[11] = biological target: Mitogen-activated protein kinase kinase kinase 12 (DLK/MAP3K12) (Homo sapiens) (UniProt Q12852); assay: Binding affinity to wild-type human full length DLK (M1 to P859 residues) expressed in mammalian expression system assessed as residual binding level at 1 uM by Kinomescan method relative to control
Sequence of Mitogen-activated protein kinase kinase kinase 12 (DLK/MAP3K12) (Homo sapiens) (Q12852 whole entry, looked up, the tested form may be a part): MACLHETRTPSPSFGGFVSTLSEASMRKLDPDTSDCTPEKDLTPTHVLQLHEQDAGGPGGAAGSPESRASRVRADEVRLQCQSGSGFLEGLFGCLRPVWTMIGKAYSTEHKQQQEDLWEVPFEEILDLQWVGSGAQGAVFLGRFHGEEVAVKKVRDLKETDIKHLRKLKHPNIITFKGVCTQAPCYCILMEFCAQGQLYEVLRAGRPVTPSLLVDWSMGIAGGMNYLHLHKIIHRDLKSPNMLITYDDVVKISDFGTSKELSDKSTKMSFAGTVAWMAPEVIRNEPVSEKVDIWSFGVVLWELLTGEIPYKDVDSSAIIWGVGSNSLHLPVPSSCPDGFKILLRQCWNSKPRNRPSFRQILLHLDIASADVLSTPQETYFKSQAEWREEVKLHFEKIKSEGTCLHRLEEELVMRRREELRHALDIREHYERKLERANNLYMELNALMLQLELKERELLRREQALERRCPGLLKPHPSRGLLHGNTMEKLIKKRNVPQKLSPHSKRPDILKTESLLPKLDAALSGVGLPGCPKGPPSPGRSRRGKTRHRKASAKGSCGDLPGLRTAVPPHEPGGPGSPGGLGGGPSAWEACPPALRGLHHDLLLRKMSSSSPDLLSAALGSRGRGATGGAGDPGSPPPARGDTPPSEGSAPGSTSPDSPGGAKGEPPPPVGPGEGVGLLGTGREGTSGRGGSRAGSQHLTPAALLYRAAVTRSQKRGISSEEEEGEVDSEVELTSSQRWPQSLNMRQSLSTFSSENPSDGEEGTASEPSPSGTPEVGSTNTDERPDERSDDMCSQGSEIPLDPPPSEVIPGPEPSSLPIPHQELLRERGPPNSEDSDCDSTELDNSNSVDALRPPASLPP

Sequence of Activin receptor type-1 (Homo sapiens) (Q04771 whole entry, the tested form may be a part): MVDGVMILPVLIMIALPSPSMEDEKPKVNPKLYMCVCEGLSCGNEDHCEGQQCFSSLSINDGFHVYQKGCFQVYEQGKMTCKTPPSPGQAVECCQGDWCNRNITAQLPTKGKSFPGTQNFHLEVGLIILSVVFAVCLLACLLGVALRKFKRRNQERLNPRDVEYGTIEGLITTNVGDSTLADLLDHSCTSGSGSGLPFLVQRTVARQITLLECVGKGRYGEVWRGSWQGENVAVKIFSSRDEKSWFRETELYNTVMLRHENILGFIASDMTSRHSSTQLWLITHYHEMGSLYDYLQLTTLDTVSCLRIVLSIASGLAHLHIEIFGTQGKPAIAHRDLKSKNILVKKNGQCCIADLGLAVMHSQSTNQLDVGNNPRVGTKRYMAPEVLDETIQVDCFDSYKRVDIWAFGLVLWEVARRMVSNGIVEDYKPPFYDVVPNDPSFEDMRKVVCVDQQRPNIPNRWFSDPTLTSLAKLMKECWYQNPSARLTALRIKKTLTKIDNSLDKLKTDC

## Cc1ccc(NC(=O)c2ccc(CN(CCN(C)C)C(=O)c3cccnc3)cc2)cc1Nc1nccc(-c2cccnc2)n1
[1]
  Activity: 99%
[2]
  Activity: 94%
[3]
  Activity: 86%
[4]
  Activity: 71%
[5]
  Activity: 87%
[6]
  Activity: 90%
[7]
  Activity: 95%
[8]
  Activity: 100%
[9]
  Activity: 100%
[10]
  inhibition: inactive
[11]
  Activity: 93%
